# Reference: ChEMBL document CHEMBL1136605, “Synthesis and biological activities of novel beta-carbolines as PDE5 inhibitors” (Bioorg Med Chem Lett, 2003)
# pIC50, pKi: −log10 of the molar value.
# Legend:
# [1] = biological target: T1, cGMP-specific 3',5'-cyclic phosphodiesterase (Homo sapiens, UniProt O76074); test: Inhibitory activity against PDE5 from human corpus cavernosum
# Canis familiaris = test: In vivo increased intracavernosal pressure in dogs after intravenous dose; assay type: functional, Canis lupus familiaris
# Summary of the method: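 Ascending intravenous doses given at 40-min intervals after control responses were established. Intracavernosal pressure (ICP) was evoked 15 min after each dose by pelvic nerve electrical stimulation at the same setting. Effect was taken as the ICP area under the curve at each stimulation minus the control-response AUC.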
# Homo sapiens = organism: Homo sapiens; test: Relative inhibition of PDE6 from human retinal cone and PDE5 from human corpus cavernosum
# Summary of the method: (§1)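 Ratio of inhibition of a second human PDE to that of PDE5 from corpus cavernosum. PDE2 was from corpus cavernosum and PDE6 from retinal cone. Compounds were diluted in DMSO to 2% DMSO final. Ki was determined for each enzyme.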
# [2] = biological target: Phosphodiesterase 2 and 5 (PDE2 and PDE5) (Homo sapiens) (UniProt O76074+O00408); test: Relative inhibition of PDE2 and PDE5 from human corpus cavernosum; assay type: protein assay; summary of the method: as §1
# [3] = biological target: T1, cGMP-specific 3',5'-cyclic phosphodiesterase; test: Inhibition of PDE5 (Phosphodiesterase) from human corpus cavernosum
# Summary of the method: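 Enzyme was PDE5 from human corpus cavernosum. Compounds were serially diluted in 100% DMSO and added to assay buffer at 2% DMSO final. […] Ki was derived, with IC50 instead for a few compounds. Values are means of three experiments.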
pKi [1],SMILES,further results
6.61,COc1ccc(-c2cnc(N3CCc4c([nH]c5ccccc45)C3c3ccc4c(c3)OCO4)nc2)cc1 (stereo in doubt; 15a),
,CCCc1nn(C)c2c(=O)[nH]c(-c3cc(S(=O)(=O)N4CCN(C)CC4)ccc3OCC)nc12,ED50 (Canis familiaris): 5.1 µg/kg
< 7.00,COc1ccc(-c2cnc(N3CC(O)c4c([nH]c5ccccc45)C3c3ccc4c(c3)OCO4)nc2)cc1OC (stereo not given),
,COc1ccc(-c2cnc(N3CC(=O)c4c([nH]c5ccccc45)C3c3ccc4c(c3)OCO4)nc2)cc1OC (stereo not given),Selectivity (Homo sapiens): 4; Selectivity [2]: 23000
6.90,O=C(c1ccc(-c2cccc(C(F)(F)F)c2)o1)N1CCc2c([nH]c3ccccc23)C1c1ccc2c(c1)OCO2 (stereo not given),
,O=C(c1ccc(-c2ccc(Cl)cc2[N+](=O)[O-])o1)N1CCc2c([nH]c3ccccc23)[C@H]1c1ccc2c(c1)OCO2,pIC50 [3]: 7.17
7.30,CC(=O)Nc1cccc(-c2ccc(C(=O)N3CCc4c([nH]c5ccccc45)C3c3ccc4c(c3)OCO4)o2)c1 (stereo not given),
6.75,Nc1cccc(-c2ccc(C(=O)N3CCc4c([nH]c5ccccc45)C3c3ccc4c(c3)OCO4)o2)c1 (stereo not given),
7.74,COc1ccc(-c2cnc(N3CC(=O)c4c([nH]c5ccccc45)C3c3ccc4c(c3)OCO4)nc2)cc1 (stereo not given),ED50 (Canis familiaris): 173 µg/kg
6.91,Nc1ccc(-c2ccc(C(=O)N3CCc4c([nH]c5ccccc45)C3c3ccc4c(c3)OCO4)o2)cc1 (stereo not given),
6.61,COc1ccc(-c2cnc(N3CCc4c([nH]c5ccccc45)C3c3ccc4c(c3)OCO4)nc2)cc1 (stereo in doubt; 8a),
6.73,COc1ccc(-c2cnc(N3CCc4c([nH]c5ccccc45)C3c3ccc4c(c3)CCO4)nc2)cc1 (stereo in doubt; 15f),
,O=C(c1ccc(-c2ccc(Cl)cc2[N+](=O)[O-])o1)N1CCc2c([nH]c3ccccc23)[C@@H]1c1ccc2c(c1)OCO2,pIC50 [3]: < 5.00
,O=C(O)CCCC(=O)Nc1ccc(-c2ccc(C(=O)N3CCc4c([nH]c5ccccc45)C3c3ccc4c(c3)OCO4)o2)cc1 (stereo not given),pIC50 [3]: 7.00
,O=C(c1ccc(-c2ccc(Cl)cc2[N+](=O)[O-])o1)N1CCc2c([nH]c3ccccc23)C1c1ccc2c(c1)OCO2 (stereo not given),pIC50 [3]: 6.98
6.27,Cc1ccc(-c2cnc(N3CCc4c([nH]c5ccccc45)C3c3ccc4c(c3)OCO4)nc2)cc1 (stereo not given),
7.19,CC(=O)Nc1ccc(-c2ccc(C(=O)N3CCc4c([nH]c5ccccc45)C3c3ccc4c(c3)OCO4)o2)cc1 (stereo not given),

pKi [1],SMILES,further results
6.88,CS(=O)(=O)c1ccc(-c2cnc(N3CCc4c([nH]c5ccccc45)C3c3ccc4c(c3)OCO4)nc2)c([N+](=O)[O-])c1 (stereo not given),
< 5.30,O=C(c1ccc(-c2cccc([N+](=O)[O-])c2)o1)N1CCc2c(sc3ccccc23)C1c1ccc2c(c1)OCO2 (stereo not given),
6.90,Clc1ccc(-c2cnc(N3CCc4c([nH]c5ccccc45)C3c3ccc4c(c3)OCO4)nc2)cc1 (stereo not given),
8.09,CN1CCN(C(=O)c2ccc(-c3ccc(C(=O)N4CCc5c([nH]c6ccccc56)C4c4ccc5c(c4)CCO5)o3)cc2)CC1 (stereo not given),Selectivity (Homo sapiens): 119; Selectivity [2]: > 10000
6.72,COc1ccc(-c2cnc(N3CCc4c([nH]c5ccccc45)C3c3ccc4c(c3)CCO4)nc2)cc1 (stereo in doubt; 8f),
,O=C(O)CCCC(=O)Nc1cccc(-c2ccc(C(=O)N3CCc4c([nH]c5ccccc45)C3c3ccc4c(c3)OCO4)o2)c1 (stereo not given),pIC50 [3]: 7.02
6.81,Oc1ccc(-c2cnc(N3CCc4c([nH]c5ccccc45)C3c3ccc4c(c3)CCO4)nc2)cc1 (stereo not given),
7.49,O=C(c1ccc(-c2ccccn2)o1)N1CCc2c([nH]c3ccccc23)C1c1ccc2c(c1)CCO2 (stereo not given),Selectivity (Homo sapiens): 32; Selectivity [2]: 308
6.66,O=C(c1ccc(-c2ccccc2[N+](=O)[O-])o1)N1CCc2c([nH]c3ccccc23)C1c1ccc2c(c1)OCO2 (stereo not given),
6.89,O=C(c1ccc(-c2cccc([N+](=O)[O-])c2)o1)N1CCc2c([nH]c3ccccc23)C1c1ccc2c(c1)OCO2 (stereo not given),
< 6.00,c1ccc2c3c([nH]c2c1)C(c1ccc2c(c1)CCO2)N(c1ncc(-c2ccc(OCCN4CCCC4)cc2)cn1)CC3 (stereo not given),
,O=C(c1ccc(-c2ccccc2)o1)N1CCc2c([nH]c3ccccc23)C1c1ccc2c(c1)OCO2 (stereo not given),pIC50 [3]: 6.12
,Cc1ncc(-c2cnc(N3CCc4c([nH]c5ccccc45)C3c3ccc4c(c3)CCO4)nc2)n1C (stereo not given),Selectivity (Homo sapiens): 187; Selectivity [2]: > 4000
< 5.00,COc1ccc(-c2cnc(N3CCc4c([nH]c5ccccc45)C3c3ccc(OC)c(OC)c3)nc2)cc1 (stereo not given),
6.07,FC(F)(F)c1cccc(-c2ccc(CN3CCc4c([nH]c5ccccc45)C3c3ccc4c(c3)OCO4)o2)c1 (stereo not given),
7.11,O=C(c1ccc(-c2ccc([N+](=O)[O-])cc2)o1)N1CCc2c([nH]c3ccccc23)C1c1ccc2c(c1)OCO2 (stereo not given),
